Assay results as given in publication PMC8500343 (Pharmacology Research & Perspectives, 2021).
Where “and” joins values, the source holds several entries; their conditions need not be identical. Equal values may be shown once. Read-outs that look alike come from different tables or passages of the source.

Experiments:
Bioequivalence part = assay type: in vivo, human (healthy adult subjects); conditions: for Geometric means ratio, AUC0–last / Geometric means ratio, AUC0–∞ / Geometric means ratio, C max: Group 1, FDC vs. free combination, Treatment A/B, fasted; for t 1/2 / AUC(0-t) / AUC(0-inf): mean (SD); for CVw (intrasubject coefficient of variation), AUC0–last / CVw (intrasubject coefficient of variation), AUC0–∞ / CVw (intrasubject coefficient of variation), C max: Group 1, Treatment A/B; for AUC(0-t): AUC0–last; for AUC(0-inf): AUC0–∞
How it was run: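 Single-centre, open-label, randomized two-period crossover in healthy adult men and women. Single oral doses were given after an overnight fast of at least 10 h: fixed-dose tablet (10/40 mg) versus 10 mg macitentan plus 40 mg Canadian-sourced tadalafil tablets. Plasma was sampled predose to 216 h and assayed by LC-MS/MS. Noncompartmental PK gave GMR 90% CIs against 80.00–125.00 limits and intrasubject CV.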

[1] = no reference given; cited from earlier work
Food effect part = assay type: in vivo, human (healthy adult subjects); conditions: for Geometric means ratio, AUC0–last / Geometric means ratio, AUC0–∞ / Geometric means ratio, C max: Treatment C/D; for mean C max higher under fed (test) compared with fasted (reference) conditions / t 1/2 / AUC(0-t) / AUC(0-inf): Group 2, FDC; for mean C max higher under fed (test) compared with fasted (reference) conditions: arithmetic means; for CVw (intrasubject coefficient of variation), AUC0–last / CVw (intrasubject coefficient of variation), AUC0–∞ / CVw (intrasubject coefficient of variation), C max: Group 2, Treatment C/D; for AUC(0-t): AUC0–last; for AUC(0-inf): AUC0–∞
How it was run: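 Healthy adults in a randomized two-way crossover, sequence C-D or D-C. Single oral fixed-dose tablet (10/40 mg) was given fed or fasted; both arms fasted overnight for at least 10 h. Fed dosing followed a high-fat, high-calorie breakfast per FDA guidance, eaten within 30 min. Plasma was sampled predose to 216 h and assayed by LC-MS/MS. Noncompartmental PK gave GMR 90% CIs against 80.00–125.00 limits.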

[2] = Stability in plasma samples; assay type: in vitro ADME, human
[3] = cited from earlier work
[4] = Group 1, FDC, fasted (Treatment A)
[5] = both, human, plasma, oral, Group 1, FDC, fasted (Treatment A)
[6] = both, human, plasma, oral, Group 1, free combination, fasted (Treatment B)
[7] = both, human, plasma, oral, fasted (Treatment D), mean (SD)
[8] = both, human, plasma, oral, fed (Treatment C), mean (SD)
[9] = Group 1, free combination, fasted (Treatment B)
[10] = fasted (Treatment D), mean (SD)
[11] = in the presence of macitentan and metabolite

Compound	Geometric means ratio, AUC0–last (Bioequivalence part) [%]	Geometric means ratio, AUC0–∞ (Bioequivalence part) [%]	Geometric means ratio, C max (Bioequivalence part) [%]	t 1/2 (Bioequivalence part; [4])	CVw (intrasubject coefficient of variation), AUC0–last (Bioequivalence part) [%]	CVw (intrasubject coefficient of variation), AUC0–∞ (Bioequivalence part) [%]	CVw (intrasubject coefficient of variation), C max (Bioequivalence part) [%]	AUC(0-t) (Bioequivalence part; [5]) [ng·h/mL]	AUC(0-t) (Bioequivalence part; [6]) [ng·h/mL]	AUC(0-inf) (Bioequivalence part; [5]) [ng·h/mL]	AUC(0-inf) (Bioequivalence part; [6]) [ng·h/mL]	Geometric means ratio, AUC0–last (Food effect part; Group 2, FDC fed vs. fasted) [%]	Geometric means ratio, AUC0–∞ (Food effect part; Group 2, FDC fed vs. fasted) [%]	Geometric means ratio, C max (Food effect part; Group 2, FDC fed vs. fasted) [%]	CVw (intrasubject coefficient of variation), AUC0–last (Food effect part) [%]	CVw (intrasubject coefficient of variation), AUC0–∞ (Food effect part) [%]	CVw (intrasubject coefficient of variation), C max (Food effect part) [%]	AUC(0-t) (Food effect part; [8]) [ng·h/mL]	AUC(0-inf) (Food effect part; [7]) [ng·h/mL]	AUC(0-inf) (Food effect part; [8]) [ng·h/mL]	other results
CCCNS(=O)(=O)Nc1ncnc(OCCOc2ncc(Br)cn2)c1-c1ccc(Br)cc1 [Macitentan]	100.96	100.66	101.49	13.9 (2.87) h	9.6	9.5	11.2	5850	5800	5930	5900	102.32	102.13	116.10	6.6	6.4	12.4	6430	6340	6540	Tmax (Bioequivalence part; Group 1, free combination, fasted (Treatment B), median (range)): 10.0 (3.55–12.0) h; Tmax (Bioequivalence part; both, human, plasma, oral): 10 h; half-life (Bioequivalence part; both, human, plasma, oral): 14.6 h; biopharmaceutical classification system (BCS) class [1]: 2; 90% CI for the GMR of C max versus equivalence limits (80.00% to 125.00%) (Food effect part; Group 2, FDC fed vs. fasted): outside the equivalence limits; C max geometric means ratio, test higher compared to reference (Food effect part; Group 2, FDC fed vs. fasted): 16.10%; mean C max higher under fed (test) compared with fasted (reference) conditions (Food effect part): approximately 15.9%; t 1/2 (Food effect part; fed (Treatment C), mean (SD)): 14.1 (2.50) h; Tmax (Food effect part; both, human, plasma, oral): 10 h; half-life (Food effect part; both, human, plasma, oral): 15.5 h; AUC(0-t) (Food effect part; [7]): 6220 ng·h/mL; stability in plasma samples at room temperature ([2]; in the presence of tadalafil): at least 26 h; stability in plasma samples, freeze/thaw cycles ([2]; in the presence of tadalafil): 5 freeze/thaw cycles
CN1CC(=O)N2[C@H](c3ccc4c(c3)OCO4)c3[nH]c4ccccc4c3C[C@@H]2C1=O [Tadalafil]	98.87	98.82	88.30	22.8 (7.76) h	11.3	11.3	16.1	20600	20800	20700	20900	111.07	111.04	144.97	9.9	9.9	17.7	22300	19900	22500	t 1/2 (Bioequivalence part; [9]): 22.7 (7.26) h; Tmax (Bioequivalence part; both, human, plasma, oral): 2.5 h; biopharmaceutical classification system (BCS) class [1]: 2; geometric mean of tadalafil C max under fed conditions ([3]; tadalafil alone, fed): 586 ng/mL; C max ([3]; tadalafil in a fasted state, another study): 614 ng/mL; intersubject variability in C max (Food effect part; FDC under fasting conditions): 34.0%; C max geometric means ratio, test higher compared to reference (Food effect part; Group 2, FDC fed vs. fasted): 45% and 44.97%; mean C max higher under fed (test) compared with fasted (reference) conditions (Food effect part): approximately 42.5%; t 1/2 (Food effect part; [10]): 23.4 (6.64) h; Tmax (Food effect part; both, human, plasma, oral): 2.5 h; half-life (Food effect part; both, human, plasma, oral): 24.5 h; AUC(0-t) (Food effect part; [7]): 19700 ng·h/mL; Cmax (Food effect part; both, human, plasma, oral, geometric mean of tadalafil C max under fed conditions, FDC formulation, fed): 666 ng/mL; ratio of geometric mean tadalafil C max, FDC formulation vs. tadalafil (Food effect part; fed conditions, 666 ng/ml vs. 586 ng/ml (ref 21)): 1.14; stability in plasma samples at room temperature [2, 11]: at least 24 h; stability in plasma samples at −20 and −70℃ [2, 11]: 127 days; stability in plasma samples, freeze/thaw cycles [2, 11]: 5 freeze/thaw cycles
NS(=O)(=O)Nc1ncnc(OCCOc2ncc(Br)cn2)c1-c1ccc(Br)cc1 [Aprocitentan]	–	–	–	50.7 (9.99) h	–	–	–	20900	20800	22600	22500	104.50	103.98	107.25	7.2	7.0	7.4	18900	19500	20300	t 1/2 (Bioequivalence part; [9]): 49.4 (6.92) h; C max (Food effect part; Group 2, FDC 10/40 mg, fasted (Treatment D), mean (SD)): 165 (29.3) ng/ml; 90% CI of GMRs for all 3 PK parameters versus equivalence limits (Food effect part; Group 2, FDC fed vs. fasted): within the equivalence limits; t 1/2 (Food effect part; [10]): 49.7 (7.63) h; t 1/2 (Food effect part; fed (Treatment C), mean (SD)): 49.4 (6.02) h; stability in plasma samples at room temperature ([2]; in the presence of tadalafil): at least 26 h; stability in plasma samples, freeze/thaw cycles ([2]; in the presence of tadalafil): 5 freeze/thaw cycles
